Results gathered from unrelated publications.
Lines come from different studies, so protocols differ.
RET: Proto-oncogene tyrosine-protein kinase receptor Ret (RET, Homo sapiens, UniProt P07949)
RET V804M: Proto-oncogene tyrosine-protein kinase receptor Ret (RET, Homo sapiens, UniProt P07949, V804M)

`CCCCC(=O)Nc1ccc(-c2ccc3ncn(CCC)c(=O)c3c2)cn1` has a remaining binding of 100% (Proto-oncogene tyrosine-protein kinase receptor Ret (RET, Homo sapiens, UniProt P07949, V804L); binding, competition with immobilised ligand; 0.5 µM).
For `CC#CC(=O)N1CCC[C@H]1c1nc(-c2ccc(C(=O)Nc3ccccn3)cc2)c2c(N)nccn12`, the inhibition was 7% (RET; enzyme activity, inhibitor; 1 µM).
For `COc1ccc2oc(-c3ccc4nc(N)oc4c3)c/c(=N\c3ccccc3NC(=O)CCN)c2c1`, the remaining binding was 109% (RET; binding; 1 µM).
The remaining binding of `CN1CCN(C(=O)c2ccc(NC(=O)Nc3ccc(N(C)c4ccnc(Nc5ccc(CS(C)(=O)=O)cc5)n4)cc3)cc2)CC1` is reported as 0.5% (RET V804M; binding; 1 µM).
The remaining binding of `C1=C/COCc2cc(ccc2OCCN2CCCC2)Nc2nccc(n2)-c2cccc(c2)COC/1` is reported as 100% (Proto-oncogene tyrosine-protein kinase receptor Ret (RET, Homo sapiens, UniProt P07949, M918T); binding; 0.1 µM).
With `N#Cc1ccc(NC(=O)Nc2ccccc2)cc1` the remaining binding was 100% (RET; cell-free assay, competition with immobilised ligand; 25 µM).
With `CO[C@@H]1[C@H](N(C)C(=O)c2ccccc2)C[C@H]2O[C@]1(C)n1c3ccccc3c3c4c(c5c6ccccc6n2c5c31)C(=O)NC4` the inhibition was 95% (RET; enzyme activity, inhibitor; 1 µM).
`Cc1ccc(NC(=O)c2ccnc(C(F)(F)F)c2)cc1-c1cc(OCCO)nc(N2CCOCC2)c1` has a remaining binding of 98% (RET V804M; binding; 1 µM).
